# Screening results: PubChem, Broad Institute
# S100A4 MyoIIA: blocks human S100A4 binding to myosin IIA peptide; P26447; S100A4/TAMRA-MyoIIA peptide fluorescence polarization; inhibition, % at 10.7 µM; hit rate 0.14% among 360,000;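 active = mean inhibition of at least 70% across replicates, with every replicate also reaching that level; inconclusive = mean inhibition reaches 70% but some replicates fall short; inactive = mean inhibition below 70%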
# Target sequence (P26447 whole entry, looked up): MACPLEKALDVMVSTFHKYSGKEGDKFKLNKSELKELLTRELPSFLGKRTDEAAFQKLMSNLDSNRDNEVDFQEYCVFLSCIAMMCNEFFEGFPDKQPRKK
#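 Test system: S100A4 monomer protein. Medium: HEPES buffer with Ca2+, pH 7.2. Reagent: fluorescent myosin IIA peptide, 5 nM. Compound dosing: single-point compound testing. Timing: 5 min between mix addition and reading. Benchmarks: DMSO neutral and TFP positive wells.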
# Rtt109 HAT inh: C. albicans Rtt109 histone acetyltransferase inhibition | purified Rtt109/Vps75, ThioGlo CoA-SH fluorescence, 4 h | inhibition, % at 34.9 µM | hit rate 0.16% among 330,000 | AID 540336;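 active = inhibition of at least 50% in every replicate; inconclusive = best replicate reaches 50% inhibition but some replicates fall short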
# Target sequence (Q5AAJ8 whole entry, looked up): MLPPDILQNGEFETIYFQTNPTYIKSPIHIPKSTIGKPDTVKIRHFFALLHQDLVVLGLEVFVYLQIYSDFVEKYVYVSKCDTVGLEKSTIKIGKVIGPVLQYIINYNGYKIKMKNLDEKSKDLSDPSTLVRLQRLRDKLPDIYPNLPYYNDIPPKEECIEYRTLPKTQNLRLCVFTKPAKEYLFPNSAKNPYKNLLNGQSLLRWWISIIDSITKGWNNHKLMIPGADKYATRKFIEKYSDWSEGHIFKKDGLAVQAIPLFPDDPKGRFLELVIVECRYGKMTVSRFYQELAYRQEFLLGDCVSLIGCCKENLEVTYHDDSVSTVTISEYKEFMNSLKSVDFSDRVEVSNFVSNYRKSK
# MLL AF4-AF9 inh: blocks AF4 peptide binding to human AF9; inhibition, % at 10 µM; hit rate 0.47% among 350,000; AlphaScreen, biotin-AF4 peptide binding to FLAG-AF9; P42568;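 active = every replicate reaching a set inhibition limit, whatever the replicate mean, cut at about 25% in these data; inconclusive = mean inhibition reaches that limit but some replicates miss it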;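 also: 0% = plate neutral control median and 100% = total signal loss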
# ERAP1 HTS inh: inhibitors of human ERAP1 aminopeptidase. Q9NZ08. recombinant ERAP1, Leu-AMC fluorescence, 60 min. inhibition, % at 10.7 µM. hit rate 0.15% among 340,000. AID 652197;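 active = mean replicate inhibition of at least 30%, or all replicates individually reaching that 30% level; inactive = mean below 30% and not every replicate reaching it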;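 also: 0% = neutral control wells and 100% = L-leucinethiol positive control wells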
# miR-122 sensor: inhibitors of miR-122 in Huh7 cells; hit rate 0.3% among 340,000; Huh7 miR-122 Renilla luciferase sensor, 48 h; neutral wells = 0, positive control = 100; activation (reporter increase), % at 12.5 µM;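 active = mean replicate activation score at least 90 and every replicate individually at or above 90; inconclusive = only one of the two criteria met; inactive = neither criterion met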;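 also: higher luciferase means less miR-122 activity so hits act as miR-122 inhibitors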
# Active calls of the source: *; i = inactive; ? = inconclusive; . = not tested or not shown; + = active, no number; [ ] = dose if it differs, or a comment. Compounds with a hit are over-represented: about 0.86% of the library has one in this group of screens.
SMILES,S100A4 MyoIIA,Rtt109 HAT inh,MLL AF4-AF9 inh,ERAP1 HTS inh,miR-122 sensor
COc1ccc(C(=O)NCC(=O)N/N=C/c2cccnc2)cc1OC,3.5,18.1,1.5,-1.7,4.4
COc1ccc(NC(C)=O)cc1S(=O)(=O)Nc1ccc(S(=O)(=O)N2CCCCC2)cc1,-9.3,6.3,-0.9,-0.2,125.7*
O=C(C[C@H]1CC[C@H](NC(=O)Nc2ccccc2F)[C@@H](CO)O1)NCc1ccc(Cl)cc1,6.4,.,0.5,-0.5,.
NC(N)=N/N=C(\N=Nc1ccccc1)c1cccc2cccnc12,-1.9,15.1,7.4,-6.5,4.3
CCC(C)(C)NC(=O)C(c1cccn1C)N(C(=O)Cn1nnc2ccccc21)c1ccc(OC)cc1OC (stereo unspecified),.,5.3,.,.,91.7*
O=[N+]([O-])c1ccc(/C=N\N2CCN(Cc3ccccc3Cl)CC2)cc1,-2.2,.,1.1,-1.8,1.9
Cc1cccn2c(=O)c3cc(C(=O)NCC4CCCO4)c(=N)n(Cc4cccnc4)c3nc12 (stereo unspecified),-3.5,-485.2,.,105.3*,-2.4
Cc1ccc(C(=O)NCCSc2ccc(Cl)cc2)cc1S(=O)(=O)Nc1ccccc1,-2.3,21.4,3.5,0.4,130.9*
COc1cc2c3nnc(-c4ccc(F)cc4)c-3cn(Cc3ccc(C)cc3)c2cc1OC,+,5.0,2.5,3.3,-0.7
Cc1cc(C(O)c2ncc(-c3ccccc3)[nH]2)ccc1F (stereo unspecified),.,.,.,.,157.9*
CCn1c(/C=C/c2cc[n+](C)cc2)nc2ccccc21,3.4,3.6,-0.3,59.0*,-5.2
O=C(Nc1ccc(F)cc1)N[C@@H]1CC[C@@H](CC(=O)N2CCOCC2)O[C@@H]1CO,.,.,-1.7,.,-0.5[16.7 µM]
Cc1ccc(S(=O)(=O)Nc2cccc3c2O[C@H](CN(C)Cc2ccc(C(=O)Nc4ccccc4N)cc2)[C@@H](C)CN([C@@H](C)CO)C3=O)cc1,-1.3,.,0.3,2.3,.
COCCCn1c(C(=O)NCCN2CCOCC2)cc2c(=O)n3ccccc3nc21,1.7,i,-1.8,41.7*,.
O=C(CCCSc1nc2ccccc2[nH]1)NC1CCCCC1,-4.9,56.5*,-0.2,0.0,.
Cc1ccc(S(=O)(=O)N(CC(=O)NCc2cccs2)c2ccccc2)cc1,-4.6,-0.1,0.1,-1.8,20.1
CCN(CC)Cc1c(O)c(Cl)cc2c(C)cc(=O)oc12,15.6,-29.2,0.2,66.0*,-2.9
C/C(CCC(C)C)=N\NS(=O)(=O)c1ccc(C)c([N+](=O)[O-])c1,-14.6,0.6,-2.3,0.6,13.9
C[C@H](CO)N1C[C@H](C)[C@@H](CN(C)C(=O)Nc2ccccc2)Oc2ccc(NC(=O)Nc3ccc(C(F)(F)F)cc3)cc2CC1=O,0.8,.,0.1,3.0,16.7[16.7 µM]
COc1cccc(OC)c1C(=O)Nc1cccc(-c2ccc(N3CCOCC3)nn2)c1,-15.8,51.5*,5.6,2.9,-2.6
O=C(Cc1ccccc1)N1C[C@H]2[C@@H](c3ccccc31)[C@@H](CO)N2C(=O)C1CCCCC1,3.1,.,-0.2,-1.6,200.0*[16.7 µM]
O=C(CCCN1C(=O)/C(=C\c2ccccc2)SC1=S)Nc1ccc(O)cc1C(=O)O,-0.4,?,1.1,36.0*,-2.8
C[C@@H]1CN([C@@H](C)CO)C(=O)c2c(c3ccccc3n2C)-c2ccccc2CO[C@H]1CN(C)Cc1ccc2c(c1)OCCN2C,-7.0,.,39.0*,-3.1,.
CO[C@H](CN(C)S(=O)(=O)c1ccc(Cl)cc1)[C@@H](C)CN(C(=O)Nc1ccccc1F)[C@H](C)CO,-1.4,.,-1.5,0.1,.
COc1ccc(S(=O)(=O)NC2CC3CCC2C3)cc1Cl (stereo unspecified),0.2,-5.8,5.0,0.7,107.6*
SMILES,S100A4 MyoIIA,Rtt109 HAT inh,MLL AF4-AF9 inh,ERAP1 HTS inh,miR-122 sensor
Cc1cc(=O)oc2c(CN3CCN(CCO)CC3)c(O)ccc12,0.8,-4.4,-3.1,40.2*,.
COCC(=O)Nc1ccc2c(c1)C(=O)N(C)[C@@H]1CC[C@@H](CC(=O)NCCc3ccncc3)O[C@H]1CO2,6.7,.,-0.6,-0.4,-2.5[16.7 µM]
C[C@H](CO)N1C[C@H](C)[C@H](CN(C)Cc2ccc(Cl)c(Cl)c2)Oc2ccc(NC(=O)CCCCCC(=O)Nc3ccccc3N)cc2CC1=O,11.5,.,0.3,-2.7,14.3[16.7 µM]
O=C(C[C@@H]1CC[C@H]2[C@@H](COC[C@@H](O)CN2C(=O)c2cccnc2)O1)NC1Cc2ccccc2C1,-20.9,.,-1.3,-2.2,4.7[16.7 µM]
CCCC#Cc1ccc2c(c1)O[C@@H](CN(C)C(C)=O)[C@H](C)CN([C@H](C)CO)S2(=O)=O,11.3,.,-1.8,-0.5,2.6[16.7 µM]
Cc1ccc(NC(=O)c2cc3c(s2)CCCC3)cc1S(=O)(=O)Nc1ccccc1Cl,.,-4.1,.,.,89.2
COc1ccc2c3c(n(C)c2c1)[C@@H](CO)N(C(=O)Nc1ccc(F)cc1)CC31CCN(Cc2cccnc2)CC1,.,.,38.6*,.,.
COc1cccc(C(NC(C)=O)c2ccc3cccnc3c2O)c1 (stereo unspecified),0.9,3.7,26.1*,-0.4,-13.2
Cc1ccc(S(=O)(=O)Nc2cccc3c2O[C@H](CN(C)Cc2ccc(C(=O)Nc4ccccc4N)cc2)[C@H](C)CN([C@H](C)CO)C3=O)cc1,-19.1,.,0.3,-4.3,188.6*[16.7 µM]
CCCC[C@@H](O)C1=C(COc2ccccc2)C[C@H]2C(=O)N(Cc3ccccc3)C(=O)[C@H]2[C@H]1CO,-34.2,.,-0.3,-0.9,.
COc1ccc(C(c2nnnn2C(C)(C)C)N2CCN(c3nc4ccccc4s3)CC2)cc1OC (stereo unspecified),.,-6.7,.,.,-2.6
O=C(C1CC1)N1C[C@@H]2[C@H](c3ccccc31)[C@H](CO)N2C(=O)c1ccccc1,0.6,.,-1.5,0.2,14.3[16.7 µM]
O=C(c1ccccc1F)N1CC(=O)N2[C@H](CO)[C@H](c3ccc(C#Cc4ccccc4)cc3)[C@H]2C1,-6.0,.,-1.6,0.9,.
O=C(C[C@H]1CC[C@@H](NC(=O)Nc2ccc(F)cc2)[C@@H](CO)O1)NCc1ccccn1,9.0,.,0.4,-4.8,.
C[C@@H]1CN([C@H](C)CO)C(=O)c2c(c3ccccc3n2C)-c2ccccc2CO[C@@H]1CN(C)Cc1ccc2c(c1)OCCN2C,5.9,.,49.8*,-1.8,.
Cc1cc(=O)oc2c(CN3CCCC3)c(O)ccc12,-5.5,0.2,-0.9,40.7*,-5.7
CC(=O)N1CCCc2cc(S(=O)(=O)Nc3ccc4c(c3)OCO4)ccc21,.,1.9,.,.,268.0*
CC(C)NC(=O)N1[C@@H](CO)[C@@H](c2ccccc2)C12CN(C(=O)Cc1cccnc1)C2,125.2*,.,-8.3,0.3,.
CCCc1nc2sc3c(=O)[nH]cnc3c2c2c1CCCC2,-6.2,.,2.7,1.1,.
C[C@@H]1CCCCO[C@@H](CN(C)C(=O)c2ccccc2)[C@H](C)CN([C@H](C)CO)C(=O)c2cc(NS(=O)(=O)c3ccc(F)cc3)ccc2O1,15.5,.,1.2,-4.0,-7.1[16.7 µM]
COc1ccc2c3c(n(C)c2c1)[C@H](CO)N(S(C)(=O)=O)CC31CCN(CC2CC2)CC1,12.7,.,-2.8,5.0,.
Cc1ccc(C=Nc2ccccc2C(N)=O)o1,-1.7,-2.9,-9.5,-4.6,.
CCC(=O)NC(c1ccccc1OC)c1ccc2cccnc2c1O (stereo unspecified),.,-3.4,.,.,.
COc1ccc(C)cc1S(=O)(=O)Nc1cc(Cl)ccc1Cl,.,-9.6,.,.,214.7*
